Assay outcomes (PubChem)
hERG protect = shields human hERG channel from block by proarrhythmic agents | CHO-hERG, FluxOR thallium flux, dofetilide IC70 present | activation (rescue from dofetilide block), less the hit threshold, % at 10 µM | 310,000 compounds, 0.51% hits | AID 1511;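 active = activation above the mean of controls blocked by dofetilide plus 5 SD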;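 also: thallium influx through hERG after potassium depolarization seen as dye fluorescence rise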
KCNQ1 block = blocks the human KCNQ1 potassium channel; B-score at 10 µM; AID 2642; CHO-K1 KCNQ1, FluxOR thallium flux fluorescence; hits give high values; P51787; 310,000 compounds, 1.3% hits;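 active = compounds whose thallium flux B-score, printed positive for inhibition, exceeds three library SD while starting fluorescence stays within three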;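 also: channel opened by potassium depolarization with thallium stimulus after 20 min compound exposure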
KCNQ1 pot = potentiators or activators of human KCNQ1 potassium channel. 310,000 compounds, 0.35% hits. B-score at 10 µM. CHO-K1 KCNQ1, thallium flux FluxOR fluorescence; hits give high values;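 active = fluorescence ratio B-score, a plate-corrected score, at least three library SD, with initial intensity B-score within 5 SD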
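Test system: CHO-K1 cells stably expressing KCNQ1 / Medium: assay buffer / Also added: depolarizing K+/Tl+ stimulus, K2SO4 and Tl2SO4 each 12.5 mM in 5x stock / Incubation: 90 min dye loading and 20 min compound exposure, both at room temperature / Signal: thallium influx via FluxOR fluorescence, kinetic imaging / Evaluation: B score of baseline-normalized fluorescence ratio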
KCC2 mod = KCC2 (human) Cl- transport modulation; 190,000 compounds, 2.2% hits; B-score of Tl+ flux slope (higher = more flux/activation; lower = inhibition) at 10 µM; KCC2 cells, thallium flux FluoZin-2 fluorescence; Q9H2X9; AID 1456;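 active = thallium flux slope and its plate-corrected score both differing from the plate sample mean at a set confidence after two filtering rounds, in either direction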;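 also: slope of fluorescence scaled to starting intensity during 10 to 20 s after thallium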
Target sequence (Q9H2X9 whole entry, looked up): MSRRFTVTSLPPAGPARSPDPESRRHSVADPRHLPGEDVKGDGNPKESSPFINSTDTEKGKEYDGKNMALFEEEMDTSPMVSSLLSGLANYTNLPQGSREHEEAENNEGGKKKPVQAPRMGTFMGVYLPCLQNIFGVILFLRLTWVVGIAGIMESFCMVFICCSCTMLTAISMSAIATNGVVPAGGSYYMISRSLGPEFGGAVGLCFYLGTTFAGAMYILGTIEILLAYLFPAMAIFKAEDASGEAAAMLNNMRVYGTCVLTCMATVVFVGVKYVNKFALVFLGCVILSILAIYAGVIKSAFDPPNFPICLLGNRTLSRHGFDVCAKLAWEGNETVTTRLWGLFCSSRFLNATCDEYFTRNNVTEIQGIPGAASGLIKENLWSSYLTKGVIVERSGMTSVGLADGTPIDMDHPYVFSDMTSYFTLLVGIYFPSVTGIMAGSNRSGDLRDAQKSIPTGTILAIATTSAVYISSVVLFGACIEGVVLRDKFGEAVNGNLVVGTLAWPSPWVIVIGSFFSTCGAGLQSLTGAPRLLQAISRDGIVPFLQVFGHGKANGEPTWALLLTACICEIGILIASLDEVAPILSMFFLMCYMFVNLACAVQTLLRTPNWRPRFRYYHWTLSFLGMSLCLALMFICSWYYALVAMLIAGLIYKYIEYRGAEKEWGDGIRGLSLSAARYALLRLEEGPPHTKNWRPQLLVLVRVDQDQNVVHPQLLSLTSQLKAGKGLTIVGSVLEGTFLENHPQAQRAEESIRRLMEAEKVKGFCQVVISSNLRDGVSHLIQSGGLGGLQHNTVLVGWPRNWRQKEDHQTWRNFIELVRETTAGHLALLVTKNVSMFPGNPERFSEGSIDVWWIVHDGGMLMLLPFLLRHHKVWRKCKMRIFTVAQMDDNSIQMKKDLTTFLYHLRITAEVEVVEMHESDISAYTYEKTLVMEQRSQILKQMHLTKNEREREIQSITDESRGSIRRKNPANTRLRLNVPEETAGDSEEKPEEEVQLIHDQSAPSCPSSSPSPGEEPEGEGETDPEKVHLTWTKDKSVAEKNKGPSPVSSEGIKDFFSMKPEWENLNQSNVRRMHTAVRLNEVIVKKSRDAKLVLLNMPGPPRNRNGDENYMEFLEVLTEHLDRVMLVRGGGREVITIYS
KCNK9 inh = blocks the human KCNK9 two-pore domain potassium channel | Q9NPC2 | HEK293 KCNK9, FluxOR thallium flux fluorescence; hits give low values | B-score at 10 µM | 310,000 compounds, 1.2% hits;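 active = ratio B-score over 3 SD below the library mean, with starting fluorescence within 5 SD of its mean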;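 also: negative B-score means less thallium flux so channel inhibition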
KCNK3 inh = human KCNK3 channel inhibition, primary screen | O14649 | CHO-KCNK3 thallium flux, FluxOR fluorescence; hits give low values | B-score at 10 µM | 340,000 compounds, 0.84% hits;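 active = B-score under library mean minus 4 SD, starting fluorescence ratio at most library mean plus 5 SD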;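 also: more negative B-score means stronger inhibition of thallium flux through KCNK3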
KCNK9 inh conf = human KCNK9 inhibitor confirmation | shares compounds with KCNK9 inh | HEK293 KCNK9 cells, FluxOR thallium flux fluorescence | inhibition, % at 10 µM | 4,900 compounds, 43% hits;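 active = thallium signal inhibited by more than 5 SD of the compound-free buffer control wells, on both duplicate plates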;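 also: 0% = assay buffer control wells without compound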
Kir21 sel = mouse Kir2.1 off-target activity of KCNK9 modulators. shares compounds with KCNK9 inh. Kir2.1 cells, FluxOR thallium flux fluorescence. inhibition, % at 10 µM. 4,900 compounds, 4% hits. AID 492993;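 active = thallium signal drop more than 5 SD beyond the mean of the no-compound control wells, seen in both duplicate plates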;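 also: signal is fluorescence rise after thallium addition divided by baseline fluorescence; plate controls were assay buffer only for no effect and full block by chlorpromazine control for full effect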
HEK293 Tl ctr = non-induced cell nonspecific activity of KCNK9 modulators. shares compounds with KCNK9 inh. non-induced KCNK9-HEK293, FluxOR thallium flux. inhibition, % at 10 µM. 4,900 compounds, 40% hits;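 active = thallium signal drop beyond 5 SD of the untreated control mean, on both duplicate plates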;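 also: plate controls were buffer only IC0 wells for no effect and SID17386958 at its maximal inhibitory level for full effect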
An asterisk follows results filed as active; i = inactive; · = not tested or not shown. This is a sample that favours compounds with a hit; in the whole collection about 4.1% have one here.

SMILES	hERG protect	KCNQ1 block	KCNQ1 pot	KCC2 mod	KCNK9 inh	KCNK3 inh	KCNK9 inh conf	Kir21 sel	HEK293 Tl ctr
COC(=O)CN1C(c2ccc(Cl)cc2)=Nc2ccc(Cl)cc2C1c1ccccc1 (stereo not drawn)	-12	i	i	-1.9	-10*	i	32%*	i	42%*
CC(C)c1nnc(NC(=O)CCC(=O)N2CCN(C3CCCCC3)CC2)s1	-9	i	i	0.028	i	i	·	·	·
CCCCOC(=O)c1ccc(N/C(=N\S(=O)(=O)c2ccccc2)c2ccccc2)cc1	-8	i	i	-1.7	-12*	i	52%*	i	37%*
COc1ccc(COC(=O)Nc2cc3c(C(F)(F)F)nn(C)c3s2)cc1	-11	i	i	-1.3	i	i	i	i	i
Cc1cccc(C(=O)Nc2ccc(C(=O)c3ccccc3)cc2)c1	-3	i	i	·	-15*	i	60%*	i	27%*
O=C(NCc1ccco1)N1c2ccccc2Sc2ccccc21	-8	i	i	-0.85	i	i	i	i	i
CC(C)c1cc(C(N)=O)c(NC(=O)c2cccc(COc3ccc(Cl)cc3)c2)s1	-9	i	i	0.6	i	i	·	·	·
COc1ccc(Cl)c2sc(N3CCN(C(C)=O)CC3)nc12	-8	i	i	·	i	i	·	·	·
CCN1C(=O)C(c2ccc(O)cc2)(c2ccc(O)cc2)c2ccccc21	-7	i	i	4	i	i	·	·	·
COc1ccccc1OCCSc1nnnn1-c1ccc(C)cc1	-9	i	i	-2.3	i	i	i	i	i
C/C=C1\COC(C(=O)NCc2ccccc2)(C(F)(F)F)C=C1C=C1CCCCC1 (stereo not drawn)	-16	7*	i	·	i	i	i	i	i
CC(N=c1ccccn1C(=O)Nc1ccc(F)cc1)c1ccco1 (stereo not drawn)	-5	i	i	0.041	i	i	·	·	·
COc1ccc(C(c2nnnn2Cc2cccs2)N2CCN(c3ccccc3F)CC2)cc1OC (stereo not drawn)	-3	i	i	-2.8	i	i	·	·	·
Cn1cc(S(=O)(=O)N2CCN(c3cccc(Cl)c3)CC2)c(=O)n(C)c1=O	-10	i	i	-0.054	i	i	i	i	i
N#CC1=C(N)NC(SCC(=O)c2ccccc2)=C(C#N)C12CCCC2	-14	i	i	-1.6	i	i	·	·	·
Cc1ccc2cc(C)c(N3CCN(c4ccccn4)CC3)nc2c1	-9	i	i	1.3	i	i	i	i	26%*
CCN(Cc1ccncc1)C(=O)c1cc(COc2ccc(F)cc2Cl)on1	-4	i	i	·	i	i	·	·	·
COc1ccc(C(C)=O)cc1CSc1nc2ccccc2c(=O)n1-c1ccccc1C	-5	i	i	-0.13	-9*	i	32%*	i	32%*
Cc1ccc(C(c2nnnn2Cc2cccs2)N2CCN(Cc3ccc4c(c3)OCO4)CC2)cc1 (stereo not drawn)	-18	i	i	0.25	-12*	i	i	i	32%*
O=C(N/N=C/c1cn(-c2cccs2)nc1-c1ccccc1)c1ccccc1Cl	-2	i	i	-0.85	-10*	i	51%*	i	i
COc1ccc2[nH]c3c(NCc4ccco4)ncnc3c2c1	-13	i	i	-0.55	i	·	·	·	·
CCOC(=O)c1c(C)oc2ccc(OCC(N)=O)cc12	-2	i	i	0.25	i	i	·	·	·
COC(=O)C(NC(=O)c1ccccc1C)(Nc1ncc(S(=O)(=O)c2ccc([N+](=O)[O-])cc2)s1)C(F)(F)F (stereo not drawn)	-12	i	i	0.14	i	i	i	i	i
Cc1ccc2c(c1)S(=O)(=O)N(C)C(c1ccccc1)=C2	·	·	·	·	·	i	·	·	·
CSc1ccc(CN(C)C(=O)CCNS(=O)(=O)c2ccc(C)c(C)c2)cc1	-17	i	i	·	i	i	i	i	i
SMILES	hERG protect	KCNQ1 block	KCNQ1 pot	KCC2 mod	KCNK9 inh	KCNK3 inh	KCNK9 inh conf	Kir21 sel	HEK293 Tl ctr
NC(=O)c1cc(S(=O)(=O)NCCCc2ccccc2)cs1	-5	i	i	·	i	i	·	·	·
COc1ccc(C(=O)N/N=C/c2ccc(OC)c(CN3CCN(c4ccc(F)cc4)CC3)c2)cc1	-22	i	i	0.66	i	i	i	i	i
Cc1ccc(C)c2nc3sc(C(=O)N4CCCc5ccccc54)c(N)c3cc12	-21	i	i	·	-9.1*	i	39%*	i	73%*
O=C(NN=Cc1c(O)ccc2ccccc12)c1ccc2c(c1)OCO2	·	·	·	·	·	i	·	·	·
Cc1ccc(Sc2ccc(NC(=O)CCN3C(=O)NC4(CCCC4)C3=O)cc2)c(C)c1	·	·	·	·	·	i	·	·	·
O=C(Cn1cnc([N+](=O)[O-])n1)c1ccccc1	-1	i	i	·	i	i	·	·	·
CC(=O)n1cc([C@H]2C=C(C(=O)NCc3ccccc3)O[C@@H](OCc3ccc(CO)cc3)C2)c2ccccc21	-10	i	i	-2.8*	i	i	i	i	i
c1ccc(Cn2nnnc2C(c2cccs2)N2CCc3ccccc3C2)cc1 (stereo not drawn)	-10	i	i	-2.5	-12*	i	i	i	32%*
CCOC(=O)Nc1ccc(C(=O)Oc2ccccc2)c(O)c1	-6	i	i	0.6	i	i	·	·	·
COc1ccccc1-n1c(=O)c(C#N)c(-c2ccc([N+](=O)[O-])cc2)c2cc(C(=O)c3cc(F)ccc3O)cnc21	-8	i	i	0.26	i	i	·	·	·
CC(Oc1ccc(-c2ccccc2)cc1)C(=O)N/N=C/c1cccnc1 (stereo not drawn)	-5	i	i	·	i	i	·	·	·
CCn1c(SCC(=O)c2cc(C)ccc2C)nc2cc(S(=O)(=O)N3CCOCC3)ccc21	-15	i	i	-0.85	i	i	i	i	i
COc1cc(/C=C/C(=O)OCC(=O)N2c3ccccc3NC(=O)C2(C)C)cc(OC)c1OC	·	·	·	·	·	i	·	·	·
COc1cccc(CN(C)S(=O)(=O)c2ccccc2Br)c1	·	·	·	·	·	i	·	·	·
O=C(COc1ccccc1C(=O)Nc1ccccc1)c1ccc(Br)cc1	-12	i	i	0.13	-9.5*	i	35%*	i	i
COc1ccccc1N(Cc1ccccc1)S(=O)(=O)c1cccc(C(=O)Nc2ccccn2)c1	-11	i	i	·	i	i	·	·	·
